In ChEMBL document CHEMBL3865787, “Combinatorial synthesis, in silico, molecular and biochemical studies of tetrazole-derived organic selenides with increased selectivity against hepatocellular carcinoma” (Eur J Med Chem, 2016):
Calls of active or inactive are those of the source. The calls are words filed in the database; no cut-off is given here.

Assays:
[1] = Cytotoxicity against human MCF7 cells assessed as reduction in cell viability after 48 hrs by MTT assay; type: functional, cell-based; conditions: MCF7, 48 h
Summary of the method: (§1)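 Cells were grown in DMEM with 10% calf serum and seeded at 50,000 cells/mL. They grew 2 days at 37 °C, 10% CO2, then took serial compound dilutions for 48 h. MTT (final 0.5 mg/mL) ran 2 h; formazan was washed, dissolved in DMSO and read at 590 nm. IC50 was taken from dose-response curves as the mean of two parallel experiments. 5-FU was the positive control. TI = IC50 WI-38/IC50 HepG2.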

[2] = Cytotoxicity against human HepG2 cells assessed as reduction in cell viability after 48 hrs by MTT assay; type: functional, cell-based; conditions: HepG2, 48 h; summary of the method: as §1
[3] = Cytotoxicity against human WI38 cells assessed as reduction in cell viability after 48 hrs by MTT assay; type: toxicity, cell-based, WI-38; summary of the method: as §1
[4] = Antioxidant activity assessed as DPPH radical scavenging activity at 1 uM after 30 mins in absence of light by spectrophotometric analysis; type: functional
Summary of the method: (§2)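 Compounds were dissolved in methanol at 1 µM, and 200 µL was added to 0.4 mL of 0.1 mM DPPH in methanol. Mixtures stood 30 min in the dark and were read at 517 nm against a blank (no DPPH). The negative control used methanol in place of compound. I% = (Ablank − Asample)/Ablank × 100. Ascorbic acid was the reference. Means of 3 replicates.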

[5] = Antioxidant activity assessed as DPPH radical scavenging activity at 1 uM after 30 mins in absence of light by spectrophotometric analysis relative to ascorbic acid; type: functional; summary of the method: as §2
[6] = Pro-oxidant activity as bleomycin-Fe2+ induced calf thymus DNA damage measured as absorbance at 2 mM after 1 hr by thiobarbituric acid-based assay; type: ADME; design: unit not given here; conditions: cattle, 2000 µM
Summary of the method: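 The mix held calf thymus DNA 0.5 mg/mL, bleomycin sulfate 0.05 mg/mL, MgCl2 5 mM, FeCl3 50 mM and sample 2 mM. Ascorbic acid was the positive control. Capped tubes were heated at 80 °C for 30 min, ice-cooled, shaken and centrifuged. DNA damage was read as the increase in absorbance at 532 nm. Means of 3 replicates.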

[7] = Glutathione peroxidase-like activity assessed as decrease in H2O2 reduction at 41 uM preincubated with compound followed by H2O2 addition after 3 mins by spectrophotometry based NADPH-reductase coupled assay
Summary of the method: (§3)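 Buffer: 50 mM phosphate with 0.1% Triton X-100, plus NADPH reagent (24 µmol glutathione, 12 U glutathione reductase, 4.8 µmol NADPH). Compound was at 41 µM and the reaction was started with 0.8 mM H2O2. A340 was followed for 3 min, giving ΔA/min. Rates were corrected for background H2O2/GSH reaction, and for compound absorbance where colored. Ebselen (41 µM) served as reference.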

[8] = Therapeutic index, ratio of IC50 for human WI38 cells to IC50 for human HepG2 cells; type: cell-based; conditions: WI38 cells and HepG2 cells, read-out: Ratio IC50; summary of the method: as §1
[9] = Glutathione peroxidase-like activity assessed as decrease in H2O2 reduction at 41 uM preincubated with compound followed by H2O2 addition after 3 mins by spectrophotometry based NADPH-reductase coupled assay relative to ebselen; summary of the method: as §3
[10] = Upregulation of caspase-8 expression in human HepG2 cells at IC50 after 48 hrs by ELISA; type: functional, cell-based
Summary of the method: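 Cells were trypsinized and lysed by liquid-nitrogen freeze–thaw. Lysates were incubated with HRP-conjugated anti-caspase-8 antibody for 30 min at 37 °C, with ELISA read-out at 450 nm. Levels were compared against untreated cells; mean ± SD, ANOVA with LSD/Dunnett post hoc.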

[11] = Downregulation of Ki67 expression in human HepG2 cells at IC50 after 48 hrs by ELISA; type: functional, cell-based
Summary of the method: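 They were detached with trypsin and lysed by four rounds of ultrasonication before Ki-67 measurement. Comparison was with untreated cells; mean ± SD, ANOVA with LSD/Dunnett post hoc.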

[12] = Downregulation of Bcl2 expression in human HepG2 cells at IC50 after 48 hrs by ELISA; type: functional, cell-based
Summary of the method: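 For ELISA, lysates had biotin conjugate 2 h at 25 °C, then streptavidin-HRP 1 h at 25 °C, read at 450 nm. Comparison was with untreated cells; mean ± SD, ANOVA with LSD/Dunnett post hoc.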

SMILES	IC50 [1]	IC50 [2]	IC50 at 48 h [3]	Activity [4]	fold change (FC) [5]	Activity [6]	Activity [7]	selectivity ratio [8]	fold change (FC) [9]	Activity [10]	Activity [11]	Activity [12]
Cc1ccc(C(Nc2ccc([Se][Se]c3ccc(NC(c4ccc(C)cc4)c4nnnn4C(C)(C)C)cc3)cc2)c2nnnn2C(C)(C)C)cc1 (stereo unspecified)	62 µM	46 µM	41 µM	30.4%	0.3	98	–	–	–	–	–	–
COc1ccc(-n2nnnc2C(Nc2ccc([Se][Se]c3ccc(NC(c4nnnn4-c4ccc(OC)cc4)C(C)C)cc3)cc2)C(C)C)cc1 (stereo unspecified)	≥ 100 µM	≥ 100 µM	≥ 100 µM	30.5%	0.3	77	–	–	–	–	–	–
COc1ccc(Cn2nnnc2C(Nc2ccc([Se][Se]c3ccc(NC(c4ccco4)c4nnnn4Cc4ccc(OC)cc4OC)cc3)cc2)c2ccco2)c(OC)c1 (stereo unspecified)	≥ 100 µM	≥ 100 µM	88 µM	18.8%	0.2	81	Active	–	–	–	–	–
c1coc(C(Nc2ccc([Se][Se]c3ccc(NC(c4ccco4)c4nnnn4C4CCCCC4)cc3)cc2)c2nnnn2C2CCCCC2)c1 (stereo unspecified)	≥ 100 µM	36 µM	83 µM	49.5%	0.5	222	Active	2	< 5	–	–	–
CC1=C([Se]c2ccc(NCc3nnnn3C(C)(C)C)cc2)C(=O)c2ccccc2C1=O	42 µM	33 µM	48 µM	69%	0.8	103	–	1.5	–	–	–	–
CC(C)C(Nc1ccc([Se][Se]c2ccc(NC(c3nnnn3C(C)(C)C)C(C)C)cc2)cc1)c1nnnn1C(C)(C)C (stereo unspecified)	≥ 100 µM	37 µM	≥ 100 µM	38.6%	0.4	67	–	> 3	–	–	–	–
CC(=O)N(c1ccc([Se]C2=CC(=O)c3ccccc3C2=O)cc1)C(C(=O)NC(C)(C)C)c1ccc(C)cc1 (stereo unspecified)	34 µM	53 µM	29 µM	–	–	–	–	> 0.5	–	Active	Active	Active
CC1=C([Se]c2ccc(NC(c3ccc(C)cc3)c3nnnn3C(C)(C)C)cc2)C(=O)c2ccccc2C1=O (stereo unspecified)	≥ 100 µM	47 µM	36 µM	93%	1	90	Active	0.8	< 5	Active	Active	Active
O=c1[nH]cc(F)c(=O)[nH]1 [FLUOROURACIL]	3 µM	8 µM	4 µM	–	–	–	–	0.5	–	–	–	–
COC(CC(OC)OC)Cn1nnnc1C(Nc1ccc([Se][Se]c2ccc(NC(c3nnnn3CC(CC(OC)OC)OC)C(C)C)cc2)cc1)C(C)C (stereo unspecified)	≥ 100 µM	47 µM	≥ 100 µM	26.3%	0.3	94	Active	> 2	–	–	–	–
CC1=C([Se]c2ccc(NC(c3ccco3)c3nnnn3C(C)(C)C)cc2)C(=O)c2ccccc2C1=O (stereo unspecified)	≥ 100 µM	9 µM	5 µM	95.3%	1	138	–	0.6	–	Active	Active	Active
CC(C)(C)n1nnnc1C(Nc1ccc([Se][Se]c2ccc(NC(c3ccco3)c3nnnn3C(C)(C)C)cc2)cc1)c1ccco1 (stereo unspecified)	14 µM	51 µM	11 µM	24%	0.3	108	Active	–	< 5	–	–	–
CC(C)C(Nc1ccc([Se][Se]c2ccc(NC(c3nnnn3Cc3ccccc3)C(C)C)cc2)cc1)c1nnnn1Cc1ccccc1 (stereo unspecified)	≥ 100 µM	10 µM	≥ 100 µM	20.5%	0.2	92	–	> 10	–	Active	Active	Active
c1cc([Se][Se]c2ccc(NCc3nnnn3C3CCCCC3)cc2)ccc1NCc1nnnn1C1CCCCC1	≥ 100 µM	≥ 100 µM	68 µM	19.4%	0.2	96	Active	–	–	–	–	–
O=C1O[C@H]([C@@H](O)CO)C(O)=C1O [ASCORBIC ACID]	–	–	–	96.5%	–	310	–	–	–	–	–	–
CC(C)(C)n1nnnc1CNc1ccc([Se][Se]c2ccc(NCc3nnnn3C(C)(C)C)cc2)cc1	28 µM	44 µM	21 µM	44.3%	0.5	93	Active	–	–	–	–	–
COc1ccc(Cn2nnnc2C(Nc2ccc([Se][Se]c3ccc(NC(c4ccc(C)cc4)c4nnnn4Cc4ccc(OC)cc4OC)cc3)cc2)c2ccc(C)cc2)c(OC)c1 (stereo unspecified)	≥ 100 µM	≥ 100 µM	≥ 100 µM	22.1%	0.2	130	Active	–	< 5	–	–	–
Cc1ccc(C(Nc2ccc([Se][Se]c3ccc(NC(c4ccc(C)cc4)c4nnnn4C4CCCCC4)cc3)cc2)c2nnnn2C2CCCCC2)cc1 (stereo unspecified)	78 µM	≥ 100 µM	56 µM	22.9%	0.3	79	–	–	–	–	–	–
COc1ccc(Cn2nnnc2C(Nc2ccc([Se][Se]c3ccc(NC(c4nnnn4Cc4ccc(OC)cc4OC)C(C)C)cc3)cc2)C(C)C)c(OC)c1 (stereo unspecified)	70 µM	2 µM	64 µM	31.8%	0.3	81	Active	32	< 5	–	–	–
CC(C)C(Nc1ccc([Se][Se]c2ccc(NC(c3nnnn3C3CCCCC3)C(C)C)cc2)cc1)c1nnnn1C1CCCCC1 (stereo unspecified)	52 µM	≥ 100 µM	43 µM	22.9%	0.2	99	–	–	–	–	–	–
